The source made the active and inactive calls. The rule behind the calls is not given here.
Experiments:
K562 = experiment: Cytotoxicity against human K562 cells after 48 hrs by MTT assay; assay type: functional, cell-based; conditions: K562, 48 h
Outline: (§1)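 MTT conversion assay at 37 °C, 5% CO₂. […] Inhibition relative to untreated cells as 100%; IC50 by linear regression, mean of three independent experiments.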

HepG2 [1] = experiment: Cytotoxicity against human HepG2 cells after 48 hrs by MTT assay; assay type: functional, cell-based; conditions: HepG2, 48 h; outline: as §1
MDA-MB-231 = experiment: Cytotoxicity against human MDA-MB-231 cells after 48 hrs by MTT assay; assay type: functional, cell-based; conditions: MDA-MB-231, 48 h; outline: as §1
HepG2 [2] = experiment: Cytotoxicity against human HepG2 cells assessed as mitochondrial permeability augmentation after 48 hrs by fluorescence-based high-content screening assay; assay type: functional, cell-based
Outline: (§2)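 HepG2 seeded 5 × 10³/well; after 12 h treated at 1, 5, 10, 15 and 30 μM for 48 h. Multiparameter cytotoxicity kit staining imaged by high-content screening: Hoechst 33342 for nuclear morphology, permeability dye (green nuclei) for membrane integrity, mitochondrial potential dye, and a weak-base dye for lysosomal mass/pH.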

HepG2 [3] = experiment: Cytotoxicity against human HepG2 cells assessed as acruement in lysosomal mass/pH after 48 hrs by fluorescence-based high-content screening assay; assay type: functional, cell-based; outline: as §2
HepG2 [4] = experiment: Cytotoxicity against human HepG2 cells assessed as decrease in mitochondrial membrane potential after 48 hrs by fluorescence-based high-content screening assay; assay type: functional, cell-based; outline: as §2
HepG2 [5] = experiment: Cytotoxicity against human HepG2 cells assessed as cell nuclear shrinkage after 48 hrs by Hoechst 33342-based fluorescence-based high-content screening assay; assay type: functional; outline: as §2
HCT-116 = experiment: Cytotoxicity against human HCT116 cells after 48 hrs by MTT assay; assay type: functional, cell-based; conditions: HCT-116, 48 h; outline: as §1
HepG2 [6] = experiment: Cytotoxicity against human HepG2 cells assessed as mitochondrial permeability augmentation at 1 to 30 uM after 48 hrs by fluorescence-based high-content screening assay; assay type: functional, cell-based; outline: as §2
HepG2 [7] = experiment: Cytotoxicity against human HepG2 cells assessed as cell nuclear shrinkage at 1 to 30 uM after 48 hrs by Hoechst 33342-based fluorescence-based high-content screening assay; assay type: functional; outline: as §2
HepG2 [8] = experiment: Cytotoxicity against human HepG2 cells assessed as decrease in mitochondrial membrane potential at 1 to 30 uM after 48 hrs by fluorescence-based high-content screening assay; assay type: functional, cell-based; outline: as §2
HepG2 [9] = experiment: Cytotoxicity against human HepG2 cells assessed as acruement in lysosomal mass/pH at 1 to 30 uM after 48 hrs by fluorescence-based high-content screening assay; assay type: functional, cell-based; outline: as §2

Row | Compound | IC50 (K562) [µM] | IC50 (HepG2 [1]) [µM] | IC50 (MDA-MB-231) [µM] | further results
1 | NCCCCNCCCCNCCCCN1C(=O)c2cccc3c(-c4ccccc4)ccc(c23)C1=O | 14.2 | 32.1 | 19.1 | –
2 | NCCCCNCCCCN1C(=O)c2cccc3c(-c4ccccc4)ccc(c23)C1=O | 14.4 | 17.1 | 19.2 | –
3 | NCCCNCCCCN1C(=O)c2ccc3c4c(ccc(c24)C1=O)C(=O)N(CCCCNCCCN)C3=O | 21.2 | 33.3 | 20.2 | –
4 | CN(C)CCN1C(=O)c2cccc3c(-c4ccccc4)ccc(c23)C1=O | > 50 | 37 | 39.2 | Activity (HepG2 [2]): Dose-dependent effect; Activity (HepG2 [3]): Dose-dependent effect; Activity (HepG2 [4]): Dose-dependent effect; Activity (HepG2 [5]): Dose-dependent effect
5 | NCCCCNCCCCNCCCCN1C(=O)c2ccc(-c3ccc4c(c3)C(=O)N(CCCCNCCCCNCCCCN)C4=O)cc2C1=O | – | > 50 | > 50 | IC50 (HCT-116): > 50 µM; Activity (HepG2 [6]): inactive; Activity (HepG2 [7]): inactive; Activity (HepG2 [8]): inactive; Activity (HepG2 [9]): inactive
6 | NCCCNCCCNCCCN1C(=O)c2ccc3c4c(ccc(c24)C1=O)C(=O)N(CCCNCCCNCCCN)C3=O | 21.2 | 48.5 | 18 | –
7 | NCCCCNCCCCN1C(=O)c2ccc3c4c(ccc(c24)C1=O)C(=O)N(CCCCNCCCCN)C3=O | 41 | 43.8 | 27.6 | –

Reference: ChEMBL document CHEMBL2046427, “Nonhematotoxic naphthalene diimide modified by polyamine: synthesis and biological evaluation” (J Med Chem, 2012)
